# TRPC4 act: activators of mouse TRPC4 channel. AID 2237. HEK293 TRPC4beta/mu-opioid, Fluo4 calcium fluorescence; active compounds read high. Q9QUQ5. 310,000 compounds, 0.49% hits. B-score at 10 µM;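 active = B-score above 5 SD of library B-scores, and initial fluorescence ratio not above library mean plus 5 SD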;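 note: positive B-score marks a calcium rise read as TRPC4 activation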
#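 Technique: kinetic Fluo4 calcium fluorescence; Test system: TRPC4beta and mu-opioid receptor HEK293 stable cells; Measure: B-scored integrated calcium fluorescence ratio; Benchmarks: low control buffer alone, high control maximal DAMGO; Schedule: 45 min room-temperature Fluo4 loading, 110 s read.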
# TRPC6 act: activators of mouse TRPC6 channel | Q61143 | HEK293-TRPC6 membrane potential dye fluorescence; active compounds read high | B-score at 10 µM | 310,000 compounds, 0.13% hits | AID 2550;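 active = B-score of the integrated fluorescence ratio above library mean plus 3 SD, and starting fluorescence ratio within library mean plus 5 SD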;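 note: higher score means more depolarization so channel activation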
# TRPC6 inhibitor: blocks the mouse TRPC6 cation channel | HEK293-TRPC6, membrane potential dye, ACh-evoked depolarization; active compounds read low | Q61143 | AID 2553 | B-score at 10 µM | 310,000 compounds, 1.1% hits;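 active = B-score under library mean minus 3 SD, initial fluorescence not abnormally high, positive integrated signal ratio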;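 note: B-score derived from integrated fluorescence ratio over the kinetic read; more negative B-score means stronger inhibition of depolarization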
# Kir21 inh: Kir2.1 (mouse) channel inhibition; P35561; 310,000 compounds, 0.85% hits; HEK293-Kir2.1, FluxOR thallium flux fluorescence; active compounds read low; B-score at 10 µM;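 active = fluorescence ratio B-score at or below minus 3 SD of library scores, with starting-brightness B-score within 2 SD, cut at about -4.2 in these data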;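 note: channel flux triggered by added potassium and thallium sulfate stimulus; B-score of peak minus minimum fluorescence over baseline after thallium stimulus; more negative B-score means stronger Kir2.1 block with less thallium influx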
# Target sequence (P35561 whole entry, looked up): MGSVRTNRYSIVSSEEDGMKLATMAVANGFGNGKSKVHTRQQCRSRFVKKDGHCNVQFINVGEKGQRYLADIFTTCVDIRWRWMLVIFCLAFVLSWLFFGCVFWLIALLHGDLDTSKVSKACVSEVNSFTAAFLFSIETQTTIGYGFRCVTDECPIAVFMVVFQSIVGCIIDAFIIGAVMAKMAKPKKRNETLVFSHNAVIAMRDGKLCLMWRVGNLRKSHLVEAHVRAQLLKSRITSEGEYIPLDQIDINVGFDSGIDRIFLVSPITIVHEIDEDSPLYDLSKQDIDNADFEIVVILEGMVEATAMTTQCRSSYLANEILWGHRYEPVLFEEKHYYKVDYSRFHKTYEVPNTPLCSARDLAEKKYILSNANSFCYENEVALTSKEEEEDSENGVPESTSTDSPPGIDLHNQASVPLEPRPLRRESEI
# TRPC4 inh: inhibitors of mouse TRPC4 channel | Q9QUQ5 | HEK293 TRPC4beta/mu-opioid, DAMGO-evoked Fluo4 calcium flux; active compounds read low | B-score at 10 µM | 300,000 compounds, 0.39% hits;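 active = B-score over 3 SD under the library average, no early fluorescence shift, positive overall ratio signal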
#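 Assay system: TRPC4beta/mu-opioid receptor HEK293 cell line; compound dosing: single concentration per test compound; detection: Fluo4 Ca2+ flux fluorescence; evaluation: per-well B score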
# TRPC4 potent: allosteric potentiators of mouse TRPC4 channel | AID 2227 | HEK293 TRPC4beta/mu-opioid, DAMGO EC20, Fluo-4 Ca2+ flux; active compounds read high | 310,000 compounds, 0.42% hits | Q9QUQ5 | B-score at 10 µM;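 active = B-score of calcium response area above 5 SD of library B-scores, with initial fluorescence ratio within 5 SD of library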
# TRPC4 sel inh 2: second selectivity test of TRPC6 inhibitors: effect on mouse TRPC4; AID 2776; 920 compounds, 42% hits; shares compounds with TRPC6 inhibitor; HEK293 TRPC4/MOR, membrane potential dye fluorescence; channel activated by saturating DAMGO dose; inhibition, % at 10 µM;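 active = compounds whose fluorescence signal differed from control wells by over 3 SD, either direction, in both duplicate plates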
# TRPC4 spec: tests whether TRPC6 inhibitors also affect mouse TRPC4; shares compounds with TRPC6 inhibitor; HEK293 TRPC4/mu-opioid, membrane potential fluorescence; activity change, negative = inhibition, % at 10 µM; 920 compounds, 61% hits; AID 2777;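 active = rise or fall in signal beyond 3 SD of buffer-only wells in both replicate plates, either sign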;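 note: integrated kinetic ratio of fluorescence range over baseline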
# HEK293 MPD ctr 2-1: parental HEK293 nonspecific activity of TRPC6 inhibitors, second screen | shares compounds with TRPC6 inhibitor | parental HEK293 membrane potential dye fluorescence; maximal acetylcholine challenge after compound addition | signal change vs control, % at 10 µM | 920 compounds, 31% hits | AID 2779;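 active = membrane potential signal moving either way by over 3 SD of the maximum-effect control, in both duplicate plates, meaning non-specific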
# HEK293 MPD ctr-1: checks TRPC6 inhibitor effects in parental HEK293 cells; 920 compounds, 60% hits; AID 2780; membrane potential signal change, % at 10 µM; parental HEK293 membrane potential dye fluorescence; shares compounds with TRPC6 inhibitor;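 active = membrane potential signal shifting up or down by more than 3 SD of buffer-only wells, on both duplicate plates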
# HEK293 MPD ctr-2: counter-screen for TRPC6 modulators: effect in parental HEK293 cells; shares compounds with TRPC6 inhibitor; membrane potential dye fluorescence; membrane potential signal change, % at 10 µM; 2,400 compounds, 51% hits;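 active = membrane potential signal moves up or down beyond 5 SD from buffer-only wells, on both duplicate plates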
# HEK293 MPD ctr 2-2: second check of TRPC6 modulator effects in parental HEK293 cells. shares compounds with TRPC6 inhibitor. membrane potential dye fluorescence; after compound, maximal acetylcholine stimulation. inhibition, % at 10 µM. 2,400 compounds, 14% hits. AID 488926;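 active = membrane potential signal drops by more than 5 SD from the mean control signal, in both duplicate plates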
# TRPC4/MOR mod: mouse TRPC4 off-target activity of TRPC6 modulators. AID 488927. shares compounds with TRPC6 inhibitor. 2,400 compounds, 69% hits. HEK293 TRPC4/mu-opioid, membrane potential fluorescence. percent change from control (negative = decrease, positive = increase), % at 10 µM;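 active = membrane potential signal moved up or down beyond 5 SD of buffer control wells, in both duplicate plates, actives on both sides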
# TRPC4/MOR inh 2: second check of whether TRPC6 modulators also affect mouse TRPC4. inhibition, % at 10 µM. AID 488928. HEK293 TRPC4/mu-opioid, membrane potential dye fluorescence; stimulated with maximal-effect DAMGO. 2,400 compounds, 55% hits. shares compounds with TRPC6 inhibitor;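 active = drop in membrane potential signal beyond 5 SD of the control wells in both duplicate plates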;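 note: TRPC4 counter screen for TRPC6 hits run under conditions tuned for TRPC6 not TRPC4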
# TRPC6 inh conf: confirmation of mouse TRPC6 inhibitors; shares compounds with TRPC6 inhibitor; HEK293-TRPC6, membrane potential dye, ACh-evoked depolarization; inhibition, % at 10 µM; 3,300 compounds, 43% hits;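 active = fluorescence ratio falls more than 5 SD below the full-stimulation control mean, in both duplicate runs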;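 note: integrated fluorescence ratio of peak minus minimum over baseline after agonist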
# TRPC6 act confirm: mouse TRPC6 activator confirmation; shares compounds with TRPC6 inhibitor; AID 488961; activation, % at 10 µM; 2,800 compounds, 11% hits; HEK293-TRPC6 membrane potential dye fluorescence, FDSS;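 active = ratio signal rise beyond 5 SD above unstimulated control wells' mean, seen in both duplicate runs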
# Numbers stand for hits; i = inactive; nt = not tested or not shown. In the library only some 3% were active in any assay of this set; here they are far more common.
SMILES,TRPC4 act,TRPC6 act,TRPC6 inhibitor,Kir21 inh,TRPC4 inh,TRPC4 potent,HEK293 MPD ctr-2,HEK293 MPD ctr 2-2,TRPC4/MOR mod,TRPC4/MOR inh 2,TRPC6 inh conf,TRPC6 act confirm,others
Cc1noc(C)c1C(=O)N1CCN(c2ccc(OCc3ccccc3)cc2)CC1,i,i,i,i,i,i,nt,nt,nt,nt,nt,nt,
Cc1ccc(NC(=O)C2CCN(S(=O)(=O)c3ccc4[nH]c(=O)oc4c3)CC2)cc1F,i,i,-5.78,i,i,i,i,i,i,i,i,i,
Cc1noc(/C=C/N(C)C)c1S(=O)(=O)N1CCC(C(=O)NC(C)(C)C)CC1,i,i,i,i,i,i,nt,nt,nt,nt,nt,nt,
COc1ccc(-c2csc3nc(C)nc(N4CCC(C)CC4)c23)cc1OC,i,i,-6.6,i,i,23,nt,nt,nt,nt,59%,nt,TRPC4 sel inh 2=i;TRPC4 spec=3.6%;HEK293 MPD ctr 2-1=i;HEK293 MPD ctr-1=2.4%
CCOC(=O)c1ccccc1NC(=O)COC(=O)C1CCCC1,i,14.1,-8.1,i,i,i,137.0%,i,32.5%,i,57.5%,118.0%,
OC(CNCc1ccccc1)(c1ccc(F)cc1)c1ccc(F)cc1,i,i,-5.3,-7.3,i,i,160%,i,36%,56%,i,nt,
Cc1cc(NC(=O)COC(=O)c2cc([N+](=O)[O-])ccc2N2CCOCC2)ccc1Br,i,i,i,i,i,i,nt,nt,nt,nt,nt,nt,
COC(=O)c1ccc(CNS(=O)(=O)c2ccc3ccccc3c2)cc1,i,i,i,i,i,i,nt,nt,nt,nt,nt,nt,
Cc1nc(NC(=O)c2cccnc2Cl)sc1C,i,i,i,i,i,i,nt,nt,nt,nt,nt,nt,
Cc1cc(N/N=C/c2ccc(O)cc2)c2cccc(C)c2n1,i,i,i,i,i,i,nt,nt,nt,nt,nt,nt,
O=C(Nc1ccc(S(=O)(=O)N2CCCCC2)cc1)C1CCCO1 (stereo not drawn),i,i,i,i,i,i,nt,nt,nt,nt,nt,nt,
CCOC(=O)C1CCN(C(=O)C(C)c2ccc([N+](=O)[O-])cc2)CC1 (stereo not drawn),i,i,-5.05,i,i,i,i,i,12.0%,i,i,nt,
COn1c(-c2ccccc2)nc2ncccc21,i,i,i,i,i,i,nt,nt,nt,nt,nt,nt,
COc1cccc2sc3ccc(NCCC4CCCN4C)cc3c(=O)c12 (stereo not drawn),i,i,-6.8,i,i,i,nt,nt,nt,nt,i,nt,TRPC4 sel inh 2=65%;TRPC4 spec=21%;HEK293 MPD ctr 2-1=i;HEK293 MPD ctr-1=17%
Cn1c(-c2ccc3c(c2)OCO3)cnc1NCc1cccc(Cl)c1,i,i,-7.9,i,i,i,nt,nt,nt,nt,i,i,TRPC4 sel inh 2=46%;TRPC4 spec=i;HEK293 MPD ctr 2-1=i;HEK293 MPD ctr-1=i
CSc1nc(-c2ccc(Cl)cc2Cl)[nH]c(=O)c1C#N,i,13,i,i,i,i,i,i,12%,i,i,i,
Cc1ccccc1CCN(C(=O)c1csnn1)C(C(=O)NC1CCCC1)c1ccncc1 (stereo not drawn),i,i,i,i,i,i,nt,nt,nt,nt,nt,nt,
Fc1ccc(NC(=S)NC2CC3CCCC(C2)N3Cc2cccs2)cc1 (stereo not drawn),i,i,i,i,i,i,nt,nt,nt,nt,nt,nt,
Cc1ccc(CNc2ccc3c(c2)ncn3C(C)(C)C)cc1,i,i,-6.8,i,i,21,nt,nt,nt,nt,i,i,TRPC4 sel inh 2=52%;TRPC4 spec=12%;HEK293 MPD ctr 2-1=240%;HEK293 MPD ctr-1=i
Cc1cc(C)c2nc(N3CCC(C(=O)NCc4cccnc4)CC3)sc2c1,i,i,-5.3,i,i,i,i,i,i,i,i,i,
CC(=O)c1ccc(Nc2nc(=O)c3cccnc3s2)cc1,i,i,-5.78,i,i,i,-175.5%,i,-33.0%,i,i,i,
Cc1ccc(CCNC(=O)CC(C)CC2=NS(=O)(=O)c3ccccc3N2)cc1 (stereo not drawn),i,i,i,i,i,i,nt,nt,nt,nt,nt,nt,
Cn1cccc1/C=C1\CC(C(C)(C)C)C/C(=C\c2cccn2C)C1=O (stereo not drawn),i,30,i,i,i,i,182%,i,i,i,i,i,
CC(OC(=O)CCN1C(=O)C2CC=CCC2C1=O)C(=O)Nc1cccc(C#N)c1 (stereo not drawn),i,i,i,i,i,i,nt,nt,nt,nt,nt,nt,
O=[N+]([O-])c1ccc(N2CCN(Cc3ccc(Br)o3)CC2)cc1,i,i,i,i,i,i,nt,nt,nt,nt,nt,nt,
CN(C)CCC#CC(O)(c1ccccc1)c1ccccc1,i,i,-5.69,i,i,i,i,98.0%,7.0%,i,83.5%,nt,
COCc1ccc(C(=O)N2CCCC(C(=O)c3ccc(SC)cc3)C2)s1 (stereo not drawn),i,i,i,i,i,i,nt,nt,nt,nt,nt,nt,
COc1ccc(C(=O)Nc2cc3c4c(c2)CC(=O)N4CCC3)cc1,i,i,i,i,i,i,nt,nt,nt,nt,nt,nt,
O=C(NC1CCCCC1)C(c1ccccn1)N(C(=O)Cc1cccs1)c1ccc(Cl)cc1 (stereo not drawn),i,i,-6.9,i,i,i,nt,nt,nt,nt,i,nt,TRPC4 sel inh 2=i;TRPC4 spec=22.0%;HEK293 MPD ctr 2-1=i;HEK293 MPD ctr-1=10.6%
